In PMC9546099 (British Journal of Clinical Pharmacology, 2022):
Values joined by “and” are separate entries in the source; they are usually repeats but may differ in a detail not shown here. Equal entries are not always repeated. Structures can show the parent of a compound that is named as a salt. Where two headings read alike, the source gives them in different places.

Experiments:
[1] = Metabolite profiling in plasma AUC pool by LC-AMS; assay type: in vivo, human; conditions: average, AMS radiodetection
Summary of the method: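 A per-subject plasma AUC pool (Hamilton method) covered at least the last quantifiable time point. Plasma (5 g) was precipitated twice with acetonitrile, evaporated and resuspended in DMSO:acetonitrile:water 20:20:60. LC fractions were measured by AMS, with carbon content in duplicate. Peaks were assigned against spiked synthetic standards (UV 250 nm). Extraction recovery compared pool versus supernatant and reconstituted-extract radioactivity.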

COMT = conditions: cited from earlier work; for IC50: read-out: IC50 against COMT
[2] = assay type: in vivo, human; conditions: for Tmax: t max; for Tmax / Tlag: median (minimum - maximum)
Summary of the method: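 Plasma was precipitated with acetonitrile plus internal standards, vortexed and centrifuged. Supernatant was diluted with water for validated LC-MS/MS of parent and metabolites, with quantification limit 10 ng/mL and calibration curves and QC samples in every batch. Noncompartmental analysis per subject gave geometric mean (%CV) parameters, with tmax as median (min–max).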

[3] = Metabolite profiling in urine and faeces by LC-MS and off-line radiodetection; assay type: in vivo, human
Summary of the method: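 Urine was pooled per subject to ≥80% of recovered radioactivity and concentrated. Faeces were pooled to >90% of excreted radioactivity, plus cross-subject 48-72 h and 96-120 h pools; these were acetonitrile-extracted, dried and reconstituted in acetonitrile:water 20:80. Analysis used accurate-mass LC-MS (± switching, 70 000 resolution, 100-800 amu; HCD MS/MS 17 500) with off-line radiodetection, reported as % administered radioactivity.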

[4] = nonhuman primate [NHP]; cited from earlier work
[5] = rat; cited from earlier work
[6] = cited from earlier work
[7] = cited from earlier work; remark: listed apart in the source
[8] = cited from earlier work; remark: listed apart in the source
[9] = male, human, plasma, oral, 100 mg

Question: Which results are given for COc1c(O)cc(-c2nc(-c3c(C)c(Cl)c(C)[n+]([O-])c3Cl)no2)cc1[N+](=O)[O-] [BIA 9‐1104, 2,5-dichloro-3-(5-(3-hydroxy-4-methoxy-5-nitrophenyl)-1,2,4-oxadiazol-3-yl)-4,6-dimethylpyridine 1-oxide]?
Answer: % of total circulating radioactivity [1]: 6.59%; IC50 (COMT): 429 nM

Question: What does the source list for Cc1nc(Cl)c(-c2noc(-c3cc(O)c(O)c([N+](=O)[O-])c3)n2)c(C)c1Cl [BIA 9‐1079, 5-(3-(2,5-dichloro-4,6-dimethylpyridin-3-yl)-1,2,4-oxadiazol-5-yl)-3-nitrobenzene-1,2-diol]?
Answer: IC50 (COMT): 128 nM; plasma concentration ([2]; below the limit of quantification in almost all time points): < 10 ng/mL

Question: With COc1cc(-c2nc(-c3c(C)c(Cl)c(C)[n+]([O-])c3Cl)no2)cc([N+](=O)[O-])c1O [BIA 9‐1101, 2,5-dichloro-3-(5-(4-hydroxy-3-methoxy-5-nitrophenyl)-1,2,4-oxadiazol-3-yl)-4,6 dimethylpyridine 1-oxide] as the molecule, how does the “% of total circulating radioactivity” value [1] read?
Answer: 0.39%

Question: Which “% of the administered radioactivity in urine” value ([3]; average, pooled urine) does the source give for Cc1c(Cl)c(C)[n+]([O-])c(Cl)c1-c1noc(-c2cc(O[C@@H]3O[C@H](C(=O)O)[C@@H](O)[C@H](O)[C@H]3O)c(O)c([N+](=O)[O-])c2)n1 [BIA 9‐1106, 3-(5-(3-((2S,3R,4S,5S,6S)-6-carboxy-3,4,5-trihydroxytetrahydro-2H-pyran-2-yloxy)-4-hydroxy-5-nitrophenyl)-1,2,4-oxadiazol-3-yl)-2,5-dichloro-4,6-dimethylpyridine 1-oxide] here?
Answer: 1.72% and < 2%

Question: And the AUC(0-t) [2, 9]?
Answer: 75 ng·h/mL

Question: And the Cmax [2, 9]?
Answer: 33.6 ng/mL

Question: And the Tmax [2, 9]?
Answer: 2 h

Question: And the Tlag ([2]; plasma)?
Answer: 0.75 (0.500‐2.00) h

Question: With COc1c(OS(=O)(=O)O)cc(-c2nc(-c3c(C)c(Cl)c(C)[n+]([O-])c3Cl)no2)cc1[N+](=O)[O-].c1ccncc1 [BIA 9‐4584, pyridin-1-ium 5-(3-(2,5-dichloro-4,6-dimethyl-1-oxidopyridin-3-yl)-1,2,4-oxadiazol-5-yl)-2-methoxy-3-nitrophenyl sulfate] as the molecule, how does the “% of total circulating radioactivity” value [1] read?
Answer: 2.30%

Question: For COc1c(O)cc(-c2nc(-c3c(C)c(Cl)c(C)[n+]([O-])c3SC[C@H](N)C(=O)O)no2)cc1[N+](=O)[O-].Cl [BIA 9‐5049, (R)-2-((2-amino-2-carboxyethyl)thio)-5-chloro-3-(5-(3-hydroxy-4-methoxy-5-nitrophenyl)-1,2,4-oxadiazol-3-yl)-4,6-dimethylpyridine 1-oxide hydrochloride], which “% of total circulating radioactivity” value [1] is on record?
Answer: 3.72%

Question: Which results are given for Cc1c(Cl)c(C)[n+]([O-])c(Cl)c1-c1noc(-c2cc(O)c(O)c([N+](=O)[O-])c2)n1 [opicapone, 2,5‐dichloro‐3‐(5‐[3,4‐dihydroxy‐5‐nitrophenyl]‐1,2,4‐oxadiazol‐3‐yl)‐4,6‐dimethylpyridine 1‐oxide, reference compound]?
Answer: fraction of the dose recovered in faeces [4]: more than 70%; % of total circulating radioactivity [1]: 12.1%; % of the administered radioactivity excreted in faeces ([3]; average, pooled faeces): 22.32%; unchanged parent observed in urine ([3]; in vivo): Only trace amounts; AUC(0-inf) [2, 9]: 1890 ng·h/mL; AUC(0-t) [2, 9]: 1830 ng·h/mL; Cmax [2, 9]: 600 ng/mL; half-life [2, 9]: 1 h; Tmax [2, 9]: 2 h; Tlag ([2]; plasma): 0.250 (0.250‐0.500) h; fraction of the dose recovered in faeces [5]: more than 70%; cytotoxicity [6]: not to induce cytotoxicity; dose proportionality of the pharmacokinetic profile [7]: dose‐proportional up to 1200 mg

Question: For Cc1c(Cl)c(C)[n+]([O-])c(Cl)c1-c1noc(-c2cc(OS(=O)(=O)O)c(O)c([N+](=O)[O-])c2)n1 [BIA 9‐1103, 5-(3-(2,5-dichloro-4,6-dimethyl-1-oxidopyridin-3-yl)-1,2,4-oxadiazol-5-yl)-2-hydroxy-3-nitrophenyl sulfate], which “% of total circulating radioactivity” value [1] is on record?
Answer: 58.6%

Question: What about the “binding to plasma proteins” value [8] of the same molecule?
Answer: more than 98%

Question: What about the “pharmacological activity on COMT” value (COMT) of the same molecule?
Answer: pharmacologically inactive on COMT

Question: And the “pharmacological activity on COMT” value (COMT; listed as 3‐O‐sulfate‐opicapone)?
Answer: pharmacologically inactive

Question: What about the AUCt ([2]; plasma, geometric mean (% CV)) of the same molecule?
Answer: 8120 (75.7) ng.h/ml

Question: And the C max ([2]; plasma, geometric mean (% CV))?
Answer: 115(48.7) ng/ml

Question: What about the Tlag ([2]; plasma) of the same molecule?
Answer: 1.05 (1.00‐2.00) h

Question: With COc1cc(-c2nc(-c3c(C)c(Cl)c(C)[n+]([O-])c3Cl)no2)cc([N+](=O)[O-])c1O [BIA 9‐1100, 2,5-dichloro-3-(5-(4-hydroxy-3-methoxy-5-nitrophenyl)-1,2,4-oxadiazol-3-yl)-4,6-dimethylpyridine 1-oxide] as the molecule, how does the “% of total circulating radioactivity” value [1] read?
Answer: 2.96%
